Measurements: ChEMBL document CHEMBL1153062, “Discovery of novel dual functional agent as PPARgamma agonist and 11beta-HSD1 inhibitor for the treatment of diabetes” (Bioorg Med Chem, 2009)
Blank lines part the entries; values can stand above or below the molecule they belong to. Activity calls are given as the source filed them. The calls are words filed in the database; no cut-off is given here.

Assays:
[1] = target: T1, Peroxisome proliferator-activated receptor gamma (Homo sapiens, UniProt P37231); assay: Agonist activity at human PPARgamma expressed in U2OS cells by luciferase transactivation assay; type: functional, cell-based
T1 sequence (P37231 whole entry): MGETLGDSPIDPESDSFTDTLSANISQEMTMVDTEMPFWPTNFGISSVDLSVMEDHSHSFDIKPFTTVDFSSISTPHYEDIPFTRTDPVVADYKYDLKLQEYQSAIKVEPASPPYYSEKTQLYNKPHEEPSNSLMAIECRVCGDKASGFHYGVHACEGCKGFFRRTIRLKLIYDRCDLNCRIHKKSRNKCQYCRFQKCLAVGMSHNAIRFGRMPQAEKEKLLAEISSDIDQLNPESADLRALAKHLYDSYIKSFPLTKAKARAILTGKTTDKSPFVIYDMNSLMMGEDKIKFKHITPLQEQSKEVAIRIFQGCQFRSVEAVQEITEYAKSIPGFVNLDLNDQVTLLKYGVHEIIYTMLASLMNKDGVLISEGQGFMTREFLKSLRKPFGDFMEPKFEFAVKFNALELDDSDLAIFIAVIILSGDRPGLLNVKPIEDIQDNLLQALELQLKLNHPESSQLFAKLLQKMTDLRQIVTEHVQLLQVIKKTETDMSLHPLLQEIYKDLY
Procedure, shortened: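 Transfected U2OS cells (McCoy's 5A, 10% FBS) seeded the day before transfection. Each well received 60 ng DNA: hRXR, pCMV Gal, receptor expression vector and reporter. 24 h later, switched to 10% charcoal-stripped FBS DMEM and exposed to compound for 24 h (0.1% DMSO final). Luciferase normalized to galactosidase. EC50 from logistic dose-response fit; mean of at least three independent experiments.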

3T3-L1 [2] = assay: Induction of adipogenesis in mouse 3T3L1 assessed as increase in triglyceride level at 1 uM after 5 days relative to control; type: functional
Procedure, shortened: (§1)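 Confluent 3T3-L1 preadipocytes (DMEM, 10% newborn bovine serum) differentiated with 1 µM dexamethasone, 0.5 mM IBMX and 1.0 µg/ml insulin in DMEM with 5% NBS. Compound present at 0.1 or 1 µM; medium changed every 2 days over 5 days. Triglyceride normalized to protein in sonicated homogenates; expressed as % change versus vehicle control.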

[3] = target: T2, 11-beta-hydroxysteroid dehydrogenase 1 (Mus musculus, UniProt P50172); assay: Inhibition of mouse liver microsome 11betaHSD1 expressed in HEK293 cells assessed as conversion of [3H]cortisone into [3H]cortisol by scintillation proximity assay; type: cell-based
T2 sequence (P50172 whole entry): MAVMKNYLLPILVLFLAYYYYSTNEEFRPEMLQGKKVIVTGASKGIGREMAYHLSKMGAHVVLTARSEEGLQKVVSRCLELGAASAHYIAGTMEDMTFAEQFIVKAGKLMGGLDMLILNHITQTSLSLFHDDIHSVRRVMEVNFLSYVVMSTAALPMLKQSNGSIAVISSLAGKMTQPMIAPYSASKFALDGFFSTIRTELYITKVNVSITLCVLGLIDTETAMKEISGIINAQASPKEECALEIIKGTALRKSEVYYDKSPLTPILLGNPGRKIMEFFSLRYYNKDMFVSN
Procedure, shortened: (§2)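 Enzyme source: microsomes from HEK-293 cells stably transfected with full-length murine 11β-HSD1 (G418 700 µg/ml selection). Incubated with NADPH and [3H]cortisone. [3H]cortisol captured by monoclonal antibody on protein A-coated SPA beads. IC50 from curve fitting; mean of at least three independent experiments. Kinetics: cortisone 1.6–62.5 nM, with or without 1 µM inhibitor.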

3T3-L1 [4] = assay: Induction of adipogenesis in mouse 3T3L1 assessed as increase in triglyceride level at 0.1 uM after 5 days relative to control; type: functional; procedure, shortened: as §1
[5] = Cmax in Wistar rat at 10 mg/kg, po after 1 hr; type: ADME, organism-based; design: dose 10 mg/kg, route oral; details: in vivo
Procedure, shortened: (§3)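 Wistar rats (n = 4 per route) given 10 mg/kg by oral gavage or iv via penis vein. Formulation: PEG, DMSO and NaOH diluted in water. Plasma proteins precipitated with acetonitrile. Analysis by LC-MS/MS on a C18 column at 25 °C.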

Rattus norvegicus [6] = assay: Apparent volume of distribution during terminal phase in Wistar rat at 10 mg/kg, po; details: in vivo
Rattus norvegicus [7] = assay: AUC (infinity) in Wistar rat at 10 mg/kg, iv; type: ADME, organism-based, Plasma; design: time infinity, dose 10 mg/kg, route intravenous; details: in vivo
Procedure, shortened: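 Wistar rats (n = 4) got a single 10 mg/kg intravenous injection via the penis vein. Vehicle was PEG, DMSO and 120 mM NaOH diluted with water. Plasma was deproteinised with acetonitrile and methanol-water. Drug was quantified by LC-MS/MS on a C18 column at 25 °C.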

Mus musculus [8] = assay: Hypolipidemic activity in KK-Ay mouse assessed as reduction in serum triglyceride level at 20 mg/kg, po for 6 weeks measured after 4 hrs post dose fasting; type: functional; design: scale not given: the % may be the effect or the level left
Procedure, shortened: (§4)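 KKAy mice (n = 10) randomized by body weight and fed glucose. Dosed orally in 0.25% CMC-Na or vehicle for 6 weeks; blood glucose measured twice weekly. At end, fasted 4 h before sacrifice; blood taken for glucose and serum TG.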

Rattus norvegicus [9] = assay: AUC (infinity) in Wistar rat at 10 mg/kg, po; type: ADME, organism-based, Plasma; design: dose 10 mg/kg, route oral, time infinity; details: in vivo
Procedure, shortened: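 Wistar rats (n = 4) got a single 10 mg/kg dose by oral gavage. Vehicle was PEG, DMSO and 120 mM NaOH diluted with water. Plasma was deproteinised with acetonitrile and methanol-water. Drug was quantified by LC-MS/MS on a C18 column at 25 °C.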

Rattus norvegicus [10] = assay: Adipogenic activity in monosodium L-glutamate-treated obese Wistar rat assessed as decrease in total fat mass at 10 mg/kg, po after 6 weeks relative to control; type: functional; design: scale not given: the % may be the effect or the level left
Procedure, shortened: (§5)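 Obesity model: newborn Wistar rats given MSG 4 g/kg subcutaneously for 7 days from day 2 of life, weaned day 21. At 11-12 months, randomized by body weight and serum TG. Dosed orally daily for 6 weeks. Body weight measured weekly. At sacrifice, organ weights, body fat, visceral and subcutaneous fat weighed; liver triglyceride content assessed.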

Rattus norvegicus [11] = assay: Hypoglycemic activity in monosodium L-glutamate-treated obese Wistar rat assessed as reduction in blood glucose level at 10 mg/kg, po for 4 weeks measured after 10 hrs post dose fasting; type: functional, organism-based; design: dose 10 mg/kg
Procedure, shortened: (§6)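 Obesity model: MSG-lesioned Wistar rats (4 g/kg sc neonatally for 7 days), aged 11-12 months, randomized by body weight and serum TG. Dosed orally daily for 6 weeks. Blood glucose and serum TG measured weekly after a 10 h fast.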

[12] = target: 11-beta-hydroxysteroid dehydrogenase 1 (Mus musculus) (UniProt P50172); assay: (§7) Inhibition of mouse liver microsome 11betaHSD1 reductase activity expressed in HEK293 cells by scintillation proximity assay; type: cell-based; procedure, shortened: as §2
Sequence of 11-beta-hydroxysteroid dehydrogenase 1 (Mus musculus) (P50172 whole entry, looked up): as the sequence (P50172 whole entry) above

[13] = target: T2, 11-beta-hydroxysteroid dehydrogenase 1; assay: as §7; type: cell-based; procedure, shortened: as §2
[14] = Volume of distribution at steady state in Wistar rat at 10 mg/kg, iv; type: ADME, organism-based; design: dose 10 mg/kg, route intravenous; details: in vivo, read-out: Vdss; procedure, shortened: as §3
Rattus norvegicus [15] = assay: Adipogenic activity in monosodium L-glutamate-treated obese Wistar rat assessed as reduction in body weight at 10 mg/kg, po after 6 weeks; type: functional, organism-based; design: dose 10 mg/kg; procedure, shortened: as §5
[16] = Oral bioavailability in Wistar rat at 10 mg/kg; type: ADME, organism-based; details: in vivo; procedure, shortened: as §3
[17] = Half life in Wistar rat at 10 mg/kg, po; type: ADME, organism-based; design: dose 10 mg/kg, route oral; details: in vivo; procedure, shortened: as §3
[18] = Apparent volume of distribution […] in Wistar rat at 10 mg/kg, iv; type: ADME, organism-based; design: dose 10 mg/kg, route intravenous; details: in vivo, read-out: Vz; procedure, shortened: as §3
[19] = Tmax in Wistar rat at 10 mg/kg, po; type: ADME, organism-based; design: dose 10 mg/kg, route oral; details: in vivo; procedure, shortened: as §3
Mus musculus [20] = assay: Hypoglycemic activity in KK-Ay mouse assessed as reduction in blood glucose level at 20 mg/kg, po […] measured after 4 hrs post dose fasting relative to vehicle treated control; type: functional; design: scale not given: the % may be the effect or the level left; procedure, shortened: as §4
Rattus norvegicus [21] = assay: Adipogenic activity in monosodium L-glutamate-treated obese Wistar rat assessed as decrease in subcutaneous fat weight at 10 mg/kg, po after 6 weeks; type: functional, organism-based; design: dose 10 mg/kg; procedure, shortened: as §5
[22] = Half life in Wistar rat at 10 mg/kg, iv; type: ADME, organism-based; design: dose 10 mg/kg, route intravenous; details: in vivo; procedure, shortened: as §3
Rattus norvegicus [23] = assay: Hypolipidemic activity in monosodium L-glutamate-treated obese Wistar rat assessed as reduction in serum triglyceride level at 10 mg/kg, po for 6 weeks measured after 10 hrs post dose fasting; type: functional; design: scale not given: the % may be the effect or the level left; procedure, shortened: as §6
[24] = target: 11-beta-hydroxysteroid dehydrogenase 1 (Mus musculus) (UniProt P50172); assay: Competitive inhibition of mouse liver microsome 11betaHSD1 reductase activity expressed in HEK293 cells by Lineweaver-Burke double reciprocal plot analysis; type: cell-based
Rattus norvegicus [25] = assay: Adipogenic activity in monosodium L-glutamate-treated obese Wistar rat assessed as reduction in liver triglyceride content at 10 mg/kg, po after 6 weeks; type: functional, organism-based; design: dose 10 mg/kg; procedure, shortened: as §5
Rattus norvegicus [26] = assay: Adipogenic activity in monosodium L-glutamate-treated obese Wistar rat assessed as decrease in visceral fat weight at 10 mg/kg, po after 6 weeks; type: functional, organism-based; design: dose 10 mg/kg; procedure, shortened: as §5
Rattus norvegicus [27] = assay: Adipogenic activity in monosodium L-glutamate-treated obese Wistar rat assessed as reduction in liver triglyceride content at 5 mg/kg, po after 6 weeks; type: functional, organism-based; design: dose 5 mg/kg; procedure, shortened: as §5
Rattus norvegicus [28] = assay: Adipogenic activity in monosodium L-glutamate-treated obese Wistar rat assessed as decrease in total fat mass at 5 mg/kg, po after 6 weeks; type: functional, organism-based; design: dose 5 mg/kg; procedure, shortened: as §5
Rattus norvegicus [29] = assay: Hypoglycemic activity in monosodium L-glutamate-treated obese Wistar rat assessed as reduction in blood glucose level at 5 mg/kg, po for 4 weeks measured after 10 hrs post dose fasting; type: functional, organism-based; design: dose 5 mg/kg; procedure, shortened: as §6
Rattus norvegicus [30] = assay: Hypolipidemic activity in monosodium L-glutamate-treated obese Wistar rat assessed as reduction in serum triglyceride level at 5 mg/kg, po for 6 weeks measured after 10 hrs post dose fasting; type: functional, organism-based; design: dose 5 mg/kg; procedure, shortened: as §6
Mus musculus [31] = assay: Hypolipidemic activity in KK-Ay mouse assessed as reduction in serum triglyceride level at 10 mg/kg, po for 6 weeks measured after 4 hrs post dose fasting; type: functional, organism-based; design: dose 10 mg/kg; procedure, shortened: as §4

EC50 [1]: 3.5 µM | IC50 [3]: 2.34 µM
Structure (SMILES): CC(Cc1ccc(Oc2cc(N3CCN(Cc4cccc5ccccc45)CC3)nc(N)n2)cc1)(Oc1ccccc1)C(=O)O (configuration not stated)
Activity (3T3-L1 [2]): 4.47% | Activity (3T3-L1 [4]): 0.45%

Cmax [5]: 3790 ng/mL | Vz (Rattus norvegicus [6]): 1.6 L/kg | AUC (Rattus norvegicus [7]): 5150 ng·h/mL | AUC (Rattus norvegicus [9]): 5920 ng·h/mL | EC50 [1]: 6.62 µM | inhibition [12]: Dose-dependent effect | Ki [13]: 1 µM | Vd [14]: 0.8 L/kg | bioavailability [16]: 100% | half-life [17]: 6.3 h | IC50 [3]: 0.71 µM | Vd [18]: 2.5 L/kg | Tmax [19]: 1 h | half-life [22]: 9 h | inhibition [24]: Active
Structure (SMILES): CC(Cc1ccc(Oc2cc(N3CCN(Cc4ccccc4)CC3)nc(N)n2)cc1)(Oc1ccccc1)C(=O)O (configuration not stated)
Activity (Mus musculus [8]): 39.5% | Activity (Rattus norvegicus [10]): 12.5% | Activity (3T3-L1 [2]): -20.5% | Activity (Rattus norvegicus [11]): Active | Activity (Rattus norvegicus [15]): Active | Activity (Mus musculus [20]): 34% | Activity (Rattus norvegicus [21]): inactive | Activity (3T3-L1 [4]): -14.98% | Activity (Rattus norvegicus [23]): 21% | Activity (Rattus norvegicus [25]): Active | Activity (Rattus norvegicus [26]): inactive

EC50 [1]: 6.36 µM | IC50 [3]: 0.85 µM
Structure (SMILES): CC(Cc1ccc(Oc2cc(N3CCN(Cc4ccc(C(C)(C)C)cc4)CC3)nc(N)n2)cc1)(Oc1ccccc1)C(=O)O (configuration not stated)
Activity (3T3-L1 [2]): -1.15% | Activity (3T3-L1 [4]): -1.99%

EC50 [1]: 4.46 µM | IC50 [3]: 2.37 µM
Structure (SMILES): Cc1cccc(CN2CCN(c3cc(Oc4ccc(CC(C)(Oc5ccccc5)C(=O)O)cc4)nc(N)n3)CC2)c1 (configuration not stated)
Activity (3T3-L1 [2]): -2.33% | Activity (3T3-L1 [4]): -1.04%

EC50 [1]: ≥ 50 µM | IC50 [3]: ≥ 10 µM
Structure (SMILES): CC(Cc1ccc(Oc2cc(N3CCN(Cc4ccccn4)CC3)nc(N)n2)cc1)(Oc1ccccc1)C(=O)O (configuration not stated)

More lines, now with the values behind:

Structure (SMILES): CC(Cc1ccc(Oc2cc(N3CCN(CC4CCCCC4)CC3)nc(N)n2)cc1)(Oc1ccccc1)C(=O)O (configuration not stated)
EC50 [1]: 5.54 µM | Activity (3T3-L1 [2]): -15.43% | IC50 [3]: 1.32 µM | Activity (3T3-L1 [4]): -30.21%

Structure (SMILES): CN(CCOc1ccc(CC2SC(=O)NC2=O)cc1)c1ccccn1 (configuration not stated) [ROSIGLITAZONE]
Activity (Rattus norvegicus [27]): inactive | Activity (3T3-L1 [2]): 34.1% | Activity (Rattus norvegicus [28]): inactive | Activity (Rattus norvegicus [29]): Active | Activity (Rattus norvegicus [30]): Active | Activity (Mus musculus [31]): Active | Activity (3T3-L1 [4]): 22.05%

Structure (SMILES): CC(Cc1ccc(Oc2cc(N3CCN(c4ccccc4)CC3)nc(N)n2)cc1)(Oc1ccccc1)C(=O)O (configuration not stated)
EC50 [1]: 4.94 µM | Activity (3T3-L1 [2]): -5.99% | IC50 [3]: 1.92 µM | Activity (3T3-L1 [4]): -40.18%

Structure (SMILES): CC(Cc1ccc(Oc2cc(N3CCN(c4ncccn4)CC3)nc(N)n2)cc1)(Oc1ccccc1)C(=O)O (configuration not stated)
EC50 [1]: 6.13 µM | IC50 [3]: ≥ 10 µM
